According to ChEMBL document CHEMBL4014334, “BET Bromodomain Inhibitors with One-Step Synthesis Discovered from Virtual Screen” (J Med Chem, 2017):
The source made the active and inactive calls. The rule behind the calls is not given here.

Legend:
[1] = target: T1, Bromodomain testis-specific protein (Homo sapiens, UniProt Q58F21); test: Inhibition of BI-BODIPY binding to BRDT bromodomain 1 (29 to 134 residues) (unknown origin) expressed in Escherichia coli BL21(DE3) by fluorescence anisotropy assay
[2] = target: T1, Bromodomain testis-specific protein; test: Binding affinity to BRDT bromodomain 1 (29 to 134 residues)(unknown origin) expressed in Escherichia coli BL21(DE3) assessed as change in melting temperature at 150 uM at 25 to 75 degC after 5 mins by SYPRO orange dye based differential scanning fluorimetric analysis
Summary of the method: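 DSF with 10 μM BrdT(1) in 50 mM HEPES pH 7.5, 100 mM NaCl, with 5x SYPRO Orange. The 8-point dose range is 1250–9 μM at 2.5% DMSO, run in duplicate. After 5 min at 25 °C, samples are heated from 25 to 75 °C in 0.2 °C steps. Tm is the peak of the negative first derivative. ΔTm is taken against the DMSO control. Plates with Z' below 0.5 are excluded.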

[3] = target: T2, Bromodomain-containing protein 4 (Homo sapiens, UniProt O60885); test: Inhibition of BI-BODIPY binding to BRD4 bromodomain 1 (42 to 168 residues)(unknown origin) expressed in Escherichia coli BL21(DE3) by fluorescence anisotropy assay
Summary of the method: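 Competition fluorescence anisotropy in 50 mM Tris, 100 mM NaCl, pH 7.4, 4 mM CHAPS, 0.5% DMSO; BrdT also contains 3 mM DTT. Tracer BI-BODIPY is at 0.025 μM. Protein is set at the level giving 80% tracer bound. Ex 485/em 535. A four-parameter IC50 is converted to Ki by a Cheng-Prusoff variant, from ≥3 independent experiments.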

MM1.S = test: Cytotoxicity against human MM1S cells assessed as reduction in cell viability after 72 hrs by MTT assay; type: functional, cell-based
[4] = target: T1, Bromodomain testis-specific protein; test: Inhibition of BI-BODIPY binding to BRDT bromodomain 1 (29 to 134 residues) (unknown origin) expressed in Escherichia coli BL21(DE3) up to 1000 uM by fluorescence polarization assay
[5] = target: T2, Bromodomain-containing protein 4; test: Inhibition of BI-BODIPY binding to BRD4 bromodomain 1 (42 to 168 residues)(unknown origin) expressed in Escherichia coli BL21(DE3) up to 1000 uM by fluorescence polarization assay
[6] = target: T2, Bromodomain-containing protein 4; test: Binding affinity to 5FW-labeled BRD4 bromodomain 1 (unknown origin) expressed in Escherichia coli BL21(DE3) by PrOF NMR spectroscopic analysis
Summary of the method: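 BrdT samples also contain 3 mM DTT. Spectra recorded with compound present and absent at 500 MHz, 90° flip angle, 0.7 s relaxation delay, 0.1 s acquisition, 500 transients. The read-out is broadening or shift of the binding-pocket Trp resonance.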

| SMILES | Ki [1] [nM] | ΔTm [2] [°C] | IC50 [1] [nM] | Ki [3] [nM] | further results |
| --- | --- | --- | --- | --- | --- |
| CCn1c2c(c(=O)[nH]c1=O)C(c1ccc(C)cc1)C1=C(CN(Cc3ccccc3)C1=O)N2 (stereo unspecified) | 230 |  | 550 | 190 | IC50 [3]: 240 nM; IC50 (MM1.S): 2100 nM |
| O=c1[nH]c(=O)c2c([nH]1)[nH]/c(=N/CCO)n2Cc1cccc2ccccc12 |  |  | 87000 |  |  |
| CCn1c2c(c(=O)[nH]c1=O)C(c1ccc(C)cc1)C(C(=O)OCc1ccccc1)=C(C)N2 (stereo unspecified) |  |  |  |  | inhibition [4]: inactive; inhibition [5]: inactive |
| CCn1c2c(c(=O)[nH]c1=O)C(c1ccc(C)cc1)C1=C(CN(C)C1=O)N2 (stereo unspecified) | 5600 | -0.04 |  | 2500 |  |
| CCn1c2c(c(=O)[nH]c1=O)C(c1ccccc1)C1=C(COC1=O)N2 (stereo unspecified) | 1400 | 0.99 |  | 350 |  |
| CCn1c2c(c(=O)[nH]c1=O)C(c1ccc(Cl)cc1)C1=C(COC1=O)N2 (stereo unspecified) | 1100 | 1.4 |  | 300 |  |
| COc1ccc(C2C3=C(COC3=O)Nc3c2c(=O)n(C)c(=O)n3C)cc1 (stereo unspecified) | > 40000 | -0.48 |  |  |  |
| CN1C(=O)CC/N=C(/c2ccc(Cl)cc2)c2cc(Cl)ccc21 |  |  | 220000 |  |  |

Second part, led by results:

| Ki [1] [nM] | ΔTm [2] [°C] | IC50 [1] [nM] | Ki [3] [nM] | SMILES | further results |
| --- | --- | --- | --- | --- | --- |
| > 40000 | -1.1 |  |  | Cn1c2c(c(=O)[nH]c1=O)C(c1ccccc1)C1=C(COC1=O)N2 (stereo unspecified) |  |
| 200 |  | 1000 | 100 | CCn1c2c(c(=O)[nH]c1=O)C(c1ccc(C)cc1)C1=C(CN(CCc3ccc(OC)cc3)C1=O)N2 (stereo unspecified) | IC50 [3]: 480 nM; IC50 (MM1.S): 2100 nM |
| > 40000 | 0.06 |  | > 40000 | Cc1ccc(C2C3=C(COC3=O)Nc3c2c(=O)[nH]c(=O)n3C2CC2)cc1 (stereo unspecified) |  |
| 220 |  | 1000 | 140 | CCn1c2c(c(=O)[nH]c1=O)C(c1ccc(C)cc1)C1=C(CN(CCc3ccccc3)C1=O)N2 (stereo unspecified) | IC50 [3]: 1000 nM; IC50 (MM1.S): 1200 nM |
| 200 |  | 760 | 110 | CCn1c2c(c(=O)[nH]c1=O)C(c1ccc(C)cc1)C1=C(CN(CCc3ccc(O)cc3)C1=O)N2 (stereo unspecified) | IC50 [3]: 390 nM; Activity [6]: Active |
|  |  | 140000 |  | CCn1c(=O)n(CC)c2cc(C=O)ccc21 |  |
| > 40000 |  |  | > 40000 | CCn1c2c(c(=O)n(C)c1=O)C(c1ccc(C)cc1)C1=C(COC1=O)N2 (stereo unspecified) |  |
| 2400 | 0.14 |  | 1200 | CCCn1c2c(c(=O)[nH]c1=O)C(c1ccccc1)C1=C(COC1=O)N2 (stereo unspecified) |  |
